{"source": "ChEMBL document CHEMBL1125322", "about": "“Stabilization of the N-terminal residues of luteinizing hormone-releasing hormone agonists and the effect on pharmacokinetics” (J Med Chem, 1992)", "key": {"[1]": {"experiment": "Compound was tested in vitro for lumenal concentration in the rat jejunal sac to decrease by 50%.", "assay_type": "ADME", "method_in_brief": "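Peptides were incubated at 37 °C inside short closed segments of rat jejunum in oxygenated Ringer's buffer, pH 6.8. At set times, segments were removed from the bath and the lumenal contents were assayed for peptide by HPLC. T1/2 is the time, in min, for the lumenal concentration to fall by 50%.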"}, "[2]": {"experiment": "Compound was tested in vivo for clearance after iv administration in the rat", "assay_type": "ADME, organism-based", "method_in_brief": "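Rats received each compound as an iv bolus. Serum levels were measured by RIA using an antibody recognizing the C-terminal Leu-Arg-ProNHEt; one analogue was measured with an anti-[D-Lys6]LHRH antibody instead. Whole-body clearance was calculated as dose divided by the area under the concentration–time curve and expressed in mL/min per kg.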"}, "[3]": {"experiment": "Compound was tested in vitro for chymotrypsin degradation", "assay_type": "ADME", "method_in_brief": "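Each peptide was mixed with chymotrypsin in 30 mM sodium phosphate/100 mM NaCl, pH 6.9 (enzyme at 5 µg/mL in the buffer before mixing, prewarmed to 37 °C) and incubated at 37 °C. Aliquots were taken at set intervals from 0.083 min up to 60 min and quenched in 3:7 acetonitrile/water. Degradation was followed chromatographically, and the half-life is given in min.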"}}, "note": "Square brackets hold non-standard residues; d marks the D form. Peptide text beside a SMILES is read from it. 1Nal = N[C@@H](Cc1cccc2ccccc12)C(=O)O; NMeF = CN[C@@H](Cc1ccccc1)C(=O)O; pGlu = O=C1CC[C@@H](C(=O)O)N1; NMeS = CN[C@@H](CO)C(=O)O", "data": [{"molecule": "CCNC(=O)[C@@H]1CCCN1C(=O)[C@H](CCCN=C(N)N)NC(=O)[C@H](CC(C)C)NC(=O)[C@@H](CC(C)C)NC(=O)[C@H](Cc1ccc(O)cc1)NC(=O)[C@H](CO)NC(=O)[C@H](Cc1c[nH]c2ccccc12)NC(=O)[C@H](Cc1ccccc1)NC(=O)[C@@H]1CCC(=O)N1", "note": "([pGlu]FWSY[dL]LRP-NHEt)", "values": [{"measurement": "half-life", "setting": "[1]", "value": 2.2, "unit": "min"}]}, {"molecule": "CCNC(=O)[C@@H]1CCCN1C(=O)[C@H](CCCN=C(N)N)NC(=O)[C@H](CC(C)C)NC(=O)[C@@H](CC(C)C)NC(=O)[C@H](Cc1ccc(O)cc1)NC(=O)[C@H](CO)N(C)C(=O)[C@H](Cc1c[nH]c2ccccc12)NC(=O)[C@H](Cc1c[nH]cn1)NC(=O)[C@@H]1CCC(=O)N1", "note": "([pGlu]HW[NMeS]Y[dL]LRP-NHEt)", "values": [{"measurement": "half-life", "setting": "[1]", "value": "> 90", "unit": "min"}]}, {"molecule": "CCNC(=O)[C@@H]1CCCN1C(=O)[C@H](CCCN=C(N)N)NC(=O)[C@H](CC(C)C)NC(=O)[C@@H](CC(C)C)NC(=O)[C@H](Cc1ccc(O)cc1)NC(=O)[C@H](CO)NC(=O)[C@H](Cc1ccc(Cl)cc1)NC(=O)[C@H](Cc1c[nH]cn1)NC(=O)[C@@H]1CCC(=O)N1", "values": [{"measurement": "clearance", "setting": "[2]", "value": 7.6, "unit": "mL/min/kg"}, {"measurement": "half-life", "setting": "[1]", "value": 4.4, "unit": "min"}]}, {"molecule": "CCNC(=O)[C@@H]1CCCN1C(=O)[C@H](CCCN=C(N)N)NC(=O)[C@H](CC(C)C)NC(=O)[C@@H](Cc1c[nH]c2ccccc12)NC(=O)[C@H](Cc1ccc(O)cc1)NC(=O)[C@H](CO)N(C)C(=O)[C@H](Cc1c[nH]c2ccccc12)NC(=O)[C@H](Cc1c[nH]cn1)NC(=O)CN(C)C(C)=O", "values": [{"measurement": "clearance", "setting": "[2]", "value": 28.3, "unit": "mL/min/kg"}, {"measurement": "half-life", "setting": "[1]", "value": 55, "unit": "min"}, {"measurement": "half-life", "setting": "[3]", "value": "> 60", "unit": "min"}]}, {"molecule": "CCNC(=O)[C@@H]1CCCN1C(=O)[C@H](CCCN=C(N)N)NC(=O)[C@H](CC(C)C)NC(=O)[C@@H](Cc1c[nH]c2ccccc12)NC(=O)[C@H](Cc1ccc(O)cc1)NC(=O)[C@H](CO)N(C)C(=O)[C@H](Cc1c[nH]c2ccccc12)NC(=O)[C@H](Cc1cnc[nH]1)NC(=O)[C@@H]1CCC(=O)N1", "values": [{"measurement": "half-life", "setting": "[1]", "value": 39.1, "unit": "min"}]}, {"molecule": "CCNC(=O)[C@@H]1CCCN1C(=O)[C@H](CCCNC(=N)N)NC(=O)[C@H](CC(C)C)NC(=O)[C@@H](CC(C)C)NC(=O)[C@H](Cc1ccc(O)cc1)NC(=O)[C@H](CO)NC(=O)[C@H](Cc1c[nH]c2ccccc12)NC(=O)[C@H](Cc1c[nH]cn1)NC(=O)[C@@H]1CCC(=O)N1", "values": [{"measurement": "half-life", "setting": "[1]", "value": 4, "unit": "min"}]}, {"molecule": "CCNC(=O)[C@@H]1CCCN1C(=O)[C@H](CCCN=C(N)N)NC(=O)[C@H](CC(C)C)NC(=O)[C@@H](CC(C)C)NC(=O)[C@H](Cc1ccc(O)cc1)NC(=O)[C@H](CO)NC(=O)[C@H](Cc1cccc2ccccc12)NC(=O)[C@H](Cc1c[nH]cn1)NC(=O)[C@@H]1CCC(=O)N1", "note": "([pGlu]H[1Nal]SY[dL]LRP-NHEt)", "values": [{"measurement": "half-life", "setting": "[1]", "value": 25, "unit": "min"}]}, {"molecule": "CCNC(=O)[C@@H]1CCCN1C(=O)[C@H](CCCN=C(N)N)NC(=O)[C@H](CC(C)C)NC(=O)[C@@H](CC(C)C)NC(=O)[C@H](Cc1ccc(O)cc1)NC(=O)[C@H](CO)NC(=O)[C@H](Cc1ccc(OC)cc1)NC(=O)[C@H](Cc1c[nH]cn1)NC(=O)[C@@H]1CCC(=O)N1", "values": [{"measurement": "clearance", "setting": "[2]", "value": 13.3, "unit": "mL/min/kg"}, {"measurement": "half-life", "setting": "[1]", "value": 14.9, "unit": "min"}]}, {"molecule": "CCNC(=O)[C@@H]1CCCN1C(=O)[C@H](CCCN=C(N)N)NC(=O)[C@H](CC(C)C)NC(=O)[C@@H](Cc1c[nH]c2ccccc12)NC(=O)[C@H](Cc1ccc(O)cc1)NC(=O)[C@H](CO)NC(=O)[C@H](Cc1c[nH]c2ccccc12)NC(=O)[C@H](Cc1ccccc1)NC(=O)[C@@H]1CCC(=O)N1", "note": "([pGlu]FWSY[dW]LRP-NHEt)", "values": [{"measurement": "half-life", "setting": "[1]", "value": 10.8, "unit": "min"}]}, {"molecule": "CCNC(=O)[C@@H]1CCCN1C(=O)[C@H](CCCN=C(N)N)NC(=O)[C@H](CC(C)C)NC(=O)[C@@H](CC(C)C)NC(=O)[C@H](Cc1ccc(O)cc1)NC(=O)[C@H](CO)NC(=O)[C@H](Cc1c[nH]c2ccccc12)NC(=O)[C@H](Cc1c[nH]cn1)NC(=O)CN(C)C(C)=O", "values": [{"measurement": "clearance", "setting": "[2]", "value": 24, "unit": "mL/min/kg"}, {"measurement": "half-life", "setting": "[1]", "value": 60, "unit": "min"}, {"measurement": "half-life", "setting": "[3]", "value": 1, "unit": "min"}]}, {"molecule": "CCNC(=O)[C@@H]1CCCN1C(=O)[C@H](CCCN=C(N)N)NC(=O)[C@H](CC(C)C)NC(=O)[C@@H](Cc1c[nH]c2ccccc12)NC(=O)[C@H](Cc1ccc(O)cc1)NC(=O)[C@H](CO)NC(=O)[C@H](Cc1c[nH]c2ccccc12)NC(=O)[C@H](Cc1ccccc1)N(C)C(=O)[C@@H]1CCC(=O)N1", "note": "([pGlu][NMeF]WSY[dW]LRP-NHEt)", "values": [{"measurement": "clearance", "setting": "[2]", "value": 44.4, "unit": "mL/min/kg"}, {"measurement": "half-life", "setting": "[1]", "value": 44.4, "unit": "min"}]}]}
